# Test results taken from ChEMBL document CHEMBL1649446, “Comparative antipneumococcal activities of sulopenem and other drugs” (2009).
# Experiments:
# Type in all cases: functional
# Streptococcus pneumoniae [1] = assay: Antimicrobial activity against Streptococcus pneumoniae isolate 1384 by agar dilution method
# How it was run: (§1)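 Agar dilution MIC on Mueller-Hinton agar with 5% sheep blood, inocula 10^4 CFU/spot; amoxicillin-clavulanate combined 1:2; S. pneumoniae ATCC 49619 quality control each run.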
# Streptococcus pneumoniae [2] = assay: Antimicrobial activity against Streptococcus pneumoniae isolate 1394 by agar dilution method
# Streptococcus pneumoniae [3] = assay: Antimicrobial activity against Streptococcus pneumoniae isolate 3282 by agar dilution method
# Streptococcus pneumoniae [4] = assay: Antimicrobial activity against Streptococcus pneumoniae 3 by time-kill analysis
# How it was run: (§2)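 Time-kill in cation-adjusted Mueller-Hinton broth with 5% lysed horse blood; inocula 5 × 105 to 5 × 10^6 CFU/ml; drugs at MIC, 2× and 4× MIC; 35°C shaking water bath; viable counts at 0, 3, 6, 12, 24 h. Bactericidal = ≥3 log10 CFU/ml (99.9%) drop from original inoculum; 90%/99%/99.9% killing scored per strain.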
# Streptococcus pneumoniae [5] = assay: Antimicrobial activity against Streptococcus pneumoniae 6 by time-kill analysis; how it was run: as §2
# Streptococcus pneumoniae [6] = assay: Antimicrobial activity against Streptococcus pneumoniae isolate 2874 by agar dilution method; how it was run: as §1
# Streptococcus pneumoniae [7] = assay: Antimicrobial activity against Streptococcus pneumoniae 10 by time-kill analysis; how it was run: as §2
# Streptococcus pneumoniae [8] = assay: Antimicrobial activity against Streptococcus pneumoniae isolate 3412 by agar dilution method; how it was run: as §1
# Streptococcus pneumoniae [9] = assay: Antimicrobial activity against Streptococcus pneumoniae isolate 3458 by agar dilution method
# Streptococcus pneumoniae [10] = assay: Antimicrobial activity against Streptococcus pneumoniae isolate 3481 by agar dilution method; how it was run: as §1
# Streptococcus pneumoniae [11] = assay: Antimicrobial activity against penicillin-resistant Streptococcus pneumoniae by agar dilution method; how it was run: as §1
# Streptococcus pneumoniae [12] = assay: Antimicrobial activity against Streptococcus pneumoniae isolate 1147 by agar dilution method; how it was run: as §1
# Streptococcus pneumoniae [13] = assay: Antimicrobial activity against Streptococcus pneumoniae 19A by agar dilution method; how it was run: as §1
# Streptococcus pneumoniae [14] = assay: Antimicrobial activity against Streptococcus pneumoniae 4 by time-kill analysis; how it was run: as §2
# Streptococcus pneumoniae [15] = assay: Antimicrobial activity against Streptococcus pneumoniae isolate 3374 by agar dilution method; how it was run: as §1
# Streptococcus pneumoniae [16] = assay: Antimicrobial activity against Streptococcus pneumoniae isolate 33 by agar dilution method; how it was run: as §1
# Streptococcus pneumoniae [17] = assay: Antimicrobial activity against Streptococcus pneumoniae isolate 3587 by agar dilution method
# Streptococcus pneumoniae [18] = assay: Antimicrobial activity against Streptococcus pneumoniae isolate 2688 by agar dilution method; how it was run: as §1
# Streptococcus pneumoniae [19] = assay: Antimicrobial activity against Streptococcus pneumoniae 1 by time-kill analysis
# How it was run: as §2, with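 “12 and” for “12,”, “if” for “=”, “reduction” for “drop”, “90% and 99%” for “90%/99%/99.9%”, “also scored.” for “scored per strain.”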
# Streptococcus pneumoniae [20] = assay: Antimicrobial activity against Streptococcus pneumoniae isolate 3681 by agar dilution method; how it was run: as §1
# Streptococcus pneumoniae [21] = assay: Antimicrobial activity against Streptococcus pneumoniae isolate 2880 by agar dilution method; how it was run: as §1
# Streptococcus pneumoniae [22] = assay: Antimicrobial activity against Streptococcus pneumoniae isolate 1146 by agar dilution method; how it was run: as §1
# Streptococcus pneumoniae [23] = assay: Antimicrobial activity against Streptococcus pneumoniae isolate 1564 by agar dilution method
# Streptococcus pneumoniae [24] = assay: Antimicrobial activity against Streptococcus pneumoniae isolate 3260 by agar dilution method
# Streptococcus pneumoniae [25] = assay: Antimicrobial activity against Streptococcus pneumoniae isolate 3346 by agar dilution method
# Streptococcus pneumoniae [26] = assay: Antimicrobial activity against Streptococcus pneumoniae isolate 4755 by agar dilution method; how it was run: as §1
# Streptococcus pneumoniae [27] = assay: Antimicrobial activity against Streptococcus pneumoniae isolate 1397 by agar dilution method; how it was run: as §1
# Streptococcus pneumoniae [28] = assay: Antimicrobial activity against Streptococcus pneumoniae isolate 24 by agar dilution method
# Streptococcus pneumoniae [29] = assay: Antimicrobial activity against Streptococcus pneumoniae isolate 2686 by agar dilution method; how it was run: as §1
# Streptococcus pneumoniae [30] = assay: Antimicrobial activity against Streptococcus pneumoniae 8 by time-kill analysis; how it was run: as §2
# Streptococcus pneumoniae [31] = assay: Antimicrobial activity against Streptococcus pneumoniae 7 by time-kill analysis; how it was run: as §2
# Streptococcus pneumoniae [32] = assay: Antimicrobial activity against Streptococcus pneumoniae isolate 1055 by agar dilution method
# Streptococcus pneumoniae [33] = assay: Antimicrobial activity against Streptococcus pneumoniae 5 by time-kill analysis
# How it was run: as §2, with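 “12 and” for “12,”, “if” for “=”, “reduction” for “drop”, “90% and 99%” for “90%/99%/99.9%”, “also scored.” for “scored per strain.”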
# Streptococcus pneumoniae [34] = assay: Antimicrobial activity against Streptococcus pneumoniae isolate 3275 by agar dilution method; how it was run: as §1
# Streptococcus pneumoniae [35] = assay: Antimicrobial activity against penicillin-intermediate Streptococcus pneumoniae by agar dilution method
# Streptococcus pneumoniae [36] = assay: Antimicrobial activity against Streptococcus pneumoniae 11 by time-kill analysis; how it was run: as §2
# Streptococcus pneumoniae [37] = assay: Antimicrobial activity against Streptococcus pneumoniae 2 by time-kill analysis; how it was run: as §2
# Streptococcus pneumoniae [38] = assay: Antimicrobial activity against Streptococcus pneumoniae isolate 37 by agar dilution method; how it was run: as §1
# Streptococcus pneumoniae [39] = assay: Antimicrobial activity against Streptococcus pneumoniae 12 by time-kill analysis; how it was run: as §2
# Streptococcus pneumoniae [40] = assay: Antimicrobial activity against Streptococcus pneumoniae isolate 3791 by agar dilution method; how it was run: as §1
# Streptococcus pneumoniae [41] = assay: Antimicrobial activity against Streptococcus pneumoniae isolate 1424 by agar dilution method; how it was run: as §1
# Streptococcus pneumoniae [42] = assay: Antimicrobial activity against Streptococcus pneumoniae isolate 3263 by agar dilution method
# Streptococcus pneumoniae [43] = assay: Antimicrobial activity against Streptococcus pneumoniae isolate 2617 by agar dilution method; how it was run: as §1
# Streptococcus pneumoniae [44] = assay: Antimicrobial activity against Streptococcus pneumoniae isolate 3455 by agar dilution method
# Streptococcus pneumoniae [45] = assay: Antimicrobial activity against penicillin-susceptible Streptococcus pneumoniae by agar dilution method
# Streptococcus pneumoniae [46] = assay: Antimicrobial activity against Streptococcus pneumoniae 9 by time-kill analysis
# How it was run: as §2, with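 “12 and” for “12,”, “if” for “=”, “reduction” for “drop”, “90% and 99%” for “90%/99%/99.9%”, “also scored.” for “scored per strain.”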
# Streptococcus pneumoniae [47] = assay: Antimicrobial activity against Streptococcus pneumoniae isolate 4747 by agar dilution method; how it was run: as §1
smiles,measurement,setting,value
CC[C@H]1OC(=O)[C@H](C)[C@@H](O[C@H]2C[C@@](C)(OC)[C@@H](O)[C@H](C)O2)[C@H](C)[C@@H](O[C@@H]2O[C@H](C)C[C@H](N(C)C)[C@H]2O)[C@](C)(O)C[C@@H](C)CN(C)[C@H](C)[C@@H](O)[C@]1(C)O [AZITHROMYCIN],MIC,Streptococcus pneumoniae [1],> 64 µg/mL
same,MIC,Streptococcus pneumoniae [2],> 64 µg/mL
same,MIC,Streptococcus pneumoniae [3],> 64 µg/mL
same,MIC,Streptococcus pneumoniae [4],4 µg/mL
same,MIC,Streptococcus pneumoniae [5],0.06 µg/mL
same,MIC,Streptococcus pneumoniae [6],> 64 µg/mL
same,MIC,Streptococcus pneumoniae [7],0.03 µg/mL
same,MIC,Streptococcus pneumoniae [8],> 64 µg/mL
same,MIC,Streptococcus pneumoniae [9],> 64 µg/mL
same,MIC,Streptococcus pneumoniae [10],> 64 µg/mL
same,MIC50,Streptococcus pneumoniae [11],0.125 µg/mL
same,MIC,Streptococcus pneumoniae [12],2 µg/mL
same,MIC50,Streptococcus pneumoniae [13],> 64 µg/mL
same,MIC90,Streptococcus pneumoniae [13],> 64 µg/mL
same,MIC,Streptococcus pneumoniae [14],0.06 µg/mL
same,MIC,Streptococcus pneumoniae [15],> 64 µg/mL
same,MIC,Streptococcus pneumoniae [16],0.125 µg/mL
same,MIC,Streptococcus pneumoniae [17],> 64 µg/mL
same,MIC,Streptococcus pneumoniae [18],> 64 µg/mL
same,MIC,Streptococcus pneumoniae [19],> 64 µg/mL
same,MIC,Streptococcus pneumoniae [20],0.125 µg/mL
same,MIC,Streptococcus pneumoniae [21],> 64 µg/mL
same,MIC,Streptococcus pneumoniae [22],2 µg/mL
same,MIC,Streptococcus pneumoniae [23],> 64 µg/mL
same,MIC,Streptococcus pneumoniae [24],> 64 µg/mL
same,MIC,Streptococcus pneumoniae [25],> 64 µg/mL
same,MIC,Streptococcus pneumoniae [26],> 64 µg/mL
same,MIC,Streptococcus pneumoniae [27],> 64 µg/mL
same,MIC,Streptococcus pneumoniae [28],> 64 µg/mL
same,MIC,Streptococcus pneumoniae [29],> 64 µg/mL
same,MIC,Streptococcus pneumoniae [30],4 µg/mL
same,MIC,Streptococcus pneumoniae [31],> 64 µg/mL
same,MIC,Streptococcus pneumoniae [32],> 64 µg/mL
same,MIC,Streptococcus pneumoniae [33],> 64 µg/mL
same,MIC,Streptococcus pneumoniae [34],> 64 µg/mL
same,MIC50,Streptococcus pneumoniae [35],2 µg/mL
same,MIC90,Streptococcus pneumoniae [35],> 64 µg/mL
same,MIC,Streptococcus pneumoniae [36],> 64 µg/mL
same,MIC,Streptococcus pneumoniae [37],0.06 µg/mL
same,MIC,Streptococcus pneumoniae [38],> 64 µg/mL
same,MIC,Streptococcus pneumoniae [39],0.12 µg/mL
same,MIC,Streptococcus pneumoniae [40],> 64 µg/mL
same,MIC,Streptococcus pneumoniae [41],> 64 µg/mL
same,MIC,Streptococcus pneumoniae [42],> 64 µg/mL
same,MIC,Streptococcus pneumoniae [43],0.125 µg/mL
same,MIC,Streptococcus pneumoniae [44],> 64 µg/mL
same,MIC50,Streptococcus pneumoniae [45],2 µg/mL
same,MIC90,Streptococcus pneumoniae [45],> 64 µg/mL
same,MIC,Streptococcus pneumoniae [46],0.06 µg/mL
same,MIC,Streptococcus pneumoniae [47],> 64 µg/mL
